IC50, inhibition and Activity data for 2 compounds are collected here from ChEMBL document CHEMBL2407081, “Discovery of potent, isoform-selective inhibitors of histone deacetylase containing chiral heterocyclic capping groups and a N-(2-aminophenyl)benzamide binding unit” (J Med Chem, 2013).

Active and inactive are the calls of the source. No cut-off for these calls is given here. Some results are limits rather than exact numbers.

What is called IC50 is the concentration at which inhibition is half-maximal.

In experiment [1] the target is Histone deacetylase 3/NCoR1 (Homo sapiens, UniProt O15379). The experiment can be described thus: Inhibition of recombinant HDAC3-NCoR1 (unknown origin) using MAL as substrate incubated for 3 hrs prior to substrate addition measured after 60 mins by fluorescence plate reader analysis. The format is protein-complex assay.
Another experiment has as its target Histone deacetylase 2 (Homo sapiens, UniProt Q92769). In words: Inhibition of recombinant His-tagged HDAC2 (1 to 488) (unknown origin) using MAL as substrate incubated for 3 hrs prior to substrate addition measured after 60 mins by fluorescence plate reader analysis.
The target of experiment [2] is Histone deacetylase 3/NCoR1 (Homo sapiens) (UniProt O15379+O75376). The experiment can be described thus: Competitive inhibition of recombinant HDAC3-NCoR1 (unknown origin) assessed as fast tight binding at 0.016 to 1 uM. The format is protein-complex assay.
In experiment [3] the target is T1, Protein deacetylase HDAC6 (Homo sapiens, UniProt Q9UBN7).
T1 sequence (Q9UBN7 whole entry): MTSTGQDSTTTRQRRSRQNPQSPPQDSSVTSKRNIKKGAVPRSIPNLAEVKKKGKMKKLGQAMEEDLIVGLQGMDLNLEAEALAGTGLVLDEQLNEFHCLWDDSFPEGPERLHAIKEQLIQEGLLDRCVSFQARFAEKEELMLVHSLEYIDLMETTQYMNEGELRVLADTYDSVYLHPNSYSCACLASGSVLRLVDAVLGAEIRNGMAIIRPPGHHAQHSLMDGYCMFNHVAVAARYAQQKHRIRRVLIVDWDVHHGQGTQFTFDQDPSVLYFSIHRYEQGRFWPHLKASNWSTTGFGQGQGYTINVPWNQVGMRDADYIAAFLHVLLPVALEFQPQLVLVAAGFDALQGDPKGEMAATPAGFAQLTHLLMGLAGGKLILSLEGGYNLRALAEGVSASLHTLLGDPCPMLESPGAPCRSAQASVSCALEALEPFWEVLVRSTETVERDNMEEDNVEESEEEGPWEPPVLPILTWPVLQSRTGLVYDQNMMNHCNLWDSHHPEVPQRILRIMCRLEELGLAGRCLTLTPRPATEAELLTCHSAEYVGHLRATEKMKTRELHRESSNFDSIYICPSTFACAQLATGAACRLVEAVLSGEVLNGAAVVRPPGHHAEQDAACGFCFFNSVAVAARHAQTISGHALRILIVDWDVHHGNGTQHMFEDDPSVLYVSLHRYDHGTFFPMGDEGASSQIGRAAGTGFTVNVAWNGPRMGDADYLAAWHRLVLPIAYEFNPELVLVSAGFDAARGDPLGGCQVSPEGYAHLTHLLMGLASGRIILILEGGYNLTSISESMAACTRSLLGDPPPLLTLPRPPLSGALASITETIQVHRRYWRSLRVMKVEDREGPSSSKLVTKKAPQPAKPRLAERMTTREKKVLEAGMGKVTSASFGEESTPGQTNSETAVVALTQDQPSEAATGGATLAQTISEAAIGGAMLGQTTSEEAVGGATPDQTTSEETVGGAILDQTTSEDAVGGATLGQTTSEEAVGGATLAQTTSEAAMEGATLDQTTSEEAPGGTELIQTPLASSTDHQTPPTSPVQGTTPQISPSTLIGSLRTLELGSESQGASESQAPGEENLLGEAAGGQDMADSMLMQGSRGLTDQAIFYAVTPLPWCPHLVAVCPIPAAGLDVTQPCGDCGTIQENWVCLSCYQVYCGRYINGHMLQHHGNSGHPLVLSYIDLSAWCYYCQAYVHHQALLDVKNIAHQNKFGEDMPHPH
In words: Inhibition of recombinant His-tagged HDAC6 (unknown origin) using Fluor-de-Lys SIRT1 as substrate incubated for 3 hrs prior to substrate addition measured after 60 mins by fluorescence plate reader analysis.

For another experiment, the target named is T2, Histone deacetylase 8 (Homo sapiens, UniProt Q9BY41).
T2 sequence (Q9BY41 whole entry): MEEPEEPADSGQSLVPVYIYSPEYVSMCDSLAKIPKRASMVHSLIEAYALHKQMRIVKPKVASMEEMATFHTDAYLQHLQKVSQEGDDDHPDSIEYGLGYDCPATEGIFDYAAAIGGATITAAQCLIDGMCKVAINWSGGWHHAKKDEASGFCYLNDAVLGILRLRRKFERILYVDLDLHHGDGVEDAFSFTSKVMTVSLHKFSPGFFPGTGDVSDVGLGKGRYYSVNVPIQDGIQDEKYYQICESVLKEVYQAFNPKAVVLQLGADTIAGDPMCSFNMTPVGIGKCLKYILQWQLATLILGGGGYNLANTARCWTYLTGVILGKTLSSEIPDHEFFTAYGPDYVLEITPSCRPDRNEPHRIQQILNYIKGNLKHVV
The experiment can be described thus: Inhibition of recombinant HDAC8 (unknown origin) expressed in Escherichia coli BL21 using MAL as substrate incubated for 15 mins prior to substrate addition measured after 60 mins by fluorescence plate reader analysis.

For experiment [4], the system named is HeLa. In words: Induction of apoptosis in human HeLa cells assessed as PARP cleavage at 1 to 10 uM after 24 hrs by Western blot analysis. The format is functional, cell-based.
For experiment [5], the system named is Jurkat. The experiment can be described thus: Cell cycle arrest in human Jurkat cells assessed as accumulation at sub-G1 phase at 10 uM after 24 hrs by FITC/propidium iodide staining-based FACS flow cytometric analysis (reference value: 2%). The experiment is classed as functional. The gist of the method:
(§1)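 HeLa and Jurkat human cells were cultured for 24 h with compound at two concentrations. The control was an equal volume of the DMSO diluent. Cellular DNA and protein content were then measured by flow cytometry, and the percentage of cells in sub-G1, G0/G1, S and G2/M was read out.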

The subject of the next experiment is HCT-116. The experiment can be described thus: Cytotoxicity against human HCT116 cells assessed as growth inhibition by measuring cellular ATP level after 72 hrs by cell-titer glo assay. The format is functional, cell-based. Conditions: HCT-116, 72 h.
The test system of experiment [6] is Jurkat. The experiment can be described thus: Cell cycle arrest in human Jurkat cells assessed as accumulation at G2/M phase at 10 uM after 24 hrs by FITC/propidium iodide staining-based FACS flow cytometric analysis (reference value: 13.2%). The format is functional. Put shortly:
as §1
(In general: Flow cytometry measures light scatter and fluorescence of single cells or particles in a stream.)

In experiment [7] the test system is Jurkat. The experiment can be described thus: Cell cycle arrest in human Jurkat cells assessed as accumulation at G0/G1 phase at 1 uM after 24 hrs by FITC/propidium iodide staining-based FACS flow cytometric analysis (reference value: 55.5%). The format is functional. The gist of the method:
as §1

For another experiment, the system named is MCF7. The experiment can be described thus: Cytotoxicity against human MCF7 cells assessed as growth inhibition by measuring cellular ATP level after 72 hrs by cell-titer glo assay. The note with it: MCF7, 72 h. The experiment is classed as functional, cell-based.
Experiment [8] concerns Jurkat. In words: Cell cycle arrest in human Jurkat cells assessed as accumulation at S phase at 1 uM after 24 hrs by FITC/propidium iodide staining-based FACS flow cytometric analysis (reference value: 22.3%). The experiment is classed as functional. The gist of the method:
as §1

For a further experiment, the system named is A549. In words: Cytotoxicity against human A549 cells assessed as growth inhibition by measuring cellular ATP level after 72 hrs by cell-titer glo assay. Conditions: A549, 72 h. The format is functional, cell-based.
In the next experiment the target is Histone deacetylase 1 (Homo sapiens, UniProt Q13547). The experiment can be described thus: Inhibition of recombinant C-terminal FLAG-tagged HDAC1 (unknown origin) expressed in Escherichia coli BL21 using MAL as substrate incubated for 1 hr prior to substrate addition measured after 60 mins by fluorescence plate reader analysis.
Experiment [9] concerns Jurkat. In words: Induction of apoptosis in human Jurkat cells assessed as PARP cleavage at 1 to 10 uM after 24 hrs by Western blot analysis. The format is functional, cell-based. For orientation: A western blot detects proteins with antibodies after separation by electrophoresis.
Experiment [10] relates to Jurkat. In words: Cell cycle arrest in human Jurkat cells assessed as accumulation at sub-G1 phase at 1 uM after 24 hrs by FITC/propidium iodide staining-based FACS flow cytometric analysis (reference value: 6.8%). The experiment is classed as functional. The gist of the method:
as §1

Experiment [11] concerns HeLa. In words: Cell cycle arrest in human HeLa cells assessed as accumulation at G2/M phase at 10 uM after 24 hrs by FITC/propidium iodide staining-based FACS flow cytometric analysis. The experiment is classed as functional. The gist of the method:
as §1

Experiment [12] relates to Jurkat. In words: Cell cycle arrest in human Jurkat cells assessed as accumulation at G2/M phase at 1 uM after 24 hrs by FITC/propidium iodide staining-based FACS flow cytometric analysis (reference value: 14.4%). The experiment is classed as functional. The gist of the method:
as §1

In a further experiment the test system is DU-145. In words: Cytotoxicity against human DU145 cells assessed as growth inhibition by measuring cellular ATP level after 72 hrs by cell-titer glo assay. Conditions: DU-145, 72 h. The experiment is classed as functional, cell-based.
The subject of experiment [13] is Jurkat. In words: Cell cycle arrest in human Jurkat cells assessed as accumulation at G0/G1 phase at 10 uM after 24 hrs by FITC/propidium iodide staining-based FACS flow cytometric analysis (reference value: 69.5%). The format is functional. Put shortly:
as §1

Experiment [14] has as its system Jurkat. In words: Cell cycle arrest in human Jurkat cells assessed as accumulation at S phase at 10 uM after 24 hrs by FITC/propidium iodide staining-based FACS flow cytometric analysis (reference value: 15.3%). The format is functional. The gist of the method:
as §1

Sequence of Histone deacetylase 3/NCoR1 (O15379 whole entry): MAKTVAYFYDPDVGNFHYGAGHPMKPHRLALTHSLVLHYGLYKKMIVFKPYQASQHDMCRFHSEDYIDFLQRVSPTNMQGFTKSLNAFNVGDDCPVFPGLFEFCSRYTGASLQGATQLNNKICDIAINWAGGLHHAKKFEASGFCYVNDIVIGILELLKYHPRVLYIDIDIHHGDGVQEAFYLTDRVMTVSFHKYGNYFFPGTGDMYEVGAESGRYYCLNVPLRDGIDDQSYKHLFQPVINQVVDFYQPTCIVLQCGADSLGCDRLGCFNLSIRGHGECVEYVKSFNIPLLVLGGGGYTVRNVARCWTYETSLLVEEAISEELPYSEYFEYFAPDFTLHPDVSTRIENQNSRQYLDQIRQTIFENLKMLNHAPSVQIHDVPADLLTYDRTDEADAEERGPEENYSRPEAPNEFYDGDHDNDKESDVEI
Sequence of Histone deacetylase 3/NCoR1 (O75376 whole entry, further chain): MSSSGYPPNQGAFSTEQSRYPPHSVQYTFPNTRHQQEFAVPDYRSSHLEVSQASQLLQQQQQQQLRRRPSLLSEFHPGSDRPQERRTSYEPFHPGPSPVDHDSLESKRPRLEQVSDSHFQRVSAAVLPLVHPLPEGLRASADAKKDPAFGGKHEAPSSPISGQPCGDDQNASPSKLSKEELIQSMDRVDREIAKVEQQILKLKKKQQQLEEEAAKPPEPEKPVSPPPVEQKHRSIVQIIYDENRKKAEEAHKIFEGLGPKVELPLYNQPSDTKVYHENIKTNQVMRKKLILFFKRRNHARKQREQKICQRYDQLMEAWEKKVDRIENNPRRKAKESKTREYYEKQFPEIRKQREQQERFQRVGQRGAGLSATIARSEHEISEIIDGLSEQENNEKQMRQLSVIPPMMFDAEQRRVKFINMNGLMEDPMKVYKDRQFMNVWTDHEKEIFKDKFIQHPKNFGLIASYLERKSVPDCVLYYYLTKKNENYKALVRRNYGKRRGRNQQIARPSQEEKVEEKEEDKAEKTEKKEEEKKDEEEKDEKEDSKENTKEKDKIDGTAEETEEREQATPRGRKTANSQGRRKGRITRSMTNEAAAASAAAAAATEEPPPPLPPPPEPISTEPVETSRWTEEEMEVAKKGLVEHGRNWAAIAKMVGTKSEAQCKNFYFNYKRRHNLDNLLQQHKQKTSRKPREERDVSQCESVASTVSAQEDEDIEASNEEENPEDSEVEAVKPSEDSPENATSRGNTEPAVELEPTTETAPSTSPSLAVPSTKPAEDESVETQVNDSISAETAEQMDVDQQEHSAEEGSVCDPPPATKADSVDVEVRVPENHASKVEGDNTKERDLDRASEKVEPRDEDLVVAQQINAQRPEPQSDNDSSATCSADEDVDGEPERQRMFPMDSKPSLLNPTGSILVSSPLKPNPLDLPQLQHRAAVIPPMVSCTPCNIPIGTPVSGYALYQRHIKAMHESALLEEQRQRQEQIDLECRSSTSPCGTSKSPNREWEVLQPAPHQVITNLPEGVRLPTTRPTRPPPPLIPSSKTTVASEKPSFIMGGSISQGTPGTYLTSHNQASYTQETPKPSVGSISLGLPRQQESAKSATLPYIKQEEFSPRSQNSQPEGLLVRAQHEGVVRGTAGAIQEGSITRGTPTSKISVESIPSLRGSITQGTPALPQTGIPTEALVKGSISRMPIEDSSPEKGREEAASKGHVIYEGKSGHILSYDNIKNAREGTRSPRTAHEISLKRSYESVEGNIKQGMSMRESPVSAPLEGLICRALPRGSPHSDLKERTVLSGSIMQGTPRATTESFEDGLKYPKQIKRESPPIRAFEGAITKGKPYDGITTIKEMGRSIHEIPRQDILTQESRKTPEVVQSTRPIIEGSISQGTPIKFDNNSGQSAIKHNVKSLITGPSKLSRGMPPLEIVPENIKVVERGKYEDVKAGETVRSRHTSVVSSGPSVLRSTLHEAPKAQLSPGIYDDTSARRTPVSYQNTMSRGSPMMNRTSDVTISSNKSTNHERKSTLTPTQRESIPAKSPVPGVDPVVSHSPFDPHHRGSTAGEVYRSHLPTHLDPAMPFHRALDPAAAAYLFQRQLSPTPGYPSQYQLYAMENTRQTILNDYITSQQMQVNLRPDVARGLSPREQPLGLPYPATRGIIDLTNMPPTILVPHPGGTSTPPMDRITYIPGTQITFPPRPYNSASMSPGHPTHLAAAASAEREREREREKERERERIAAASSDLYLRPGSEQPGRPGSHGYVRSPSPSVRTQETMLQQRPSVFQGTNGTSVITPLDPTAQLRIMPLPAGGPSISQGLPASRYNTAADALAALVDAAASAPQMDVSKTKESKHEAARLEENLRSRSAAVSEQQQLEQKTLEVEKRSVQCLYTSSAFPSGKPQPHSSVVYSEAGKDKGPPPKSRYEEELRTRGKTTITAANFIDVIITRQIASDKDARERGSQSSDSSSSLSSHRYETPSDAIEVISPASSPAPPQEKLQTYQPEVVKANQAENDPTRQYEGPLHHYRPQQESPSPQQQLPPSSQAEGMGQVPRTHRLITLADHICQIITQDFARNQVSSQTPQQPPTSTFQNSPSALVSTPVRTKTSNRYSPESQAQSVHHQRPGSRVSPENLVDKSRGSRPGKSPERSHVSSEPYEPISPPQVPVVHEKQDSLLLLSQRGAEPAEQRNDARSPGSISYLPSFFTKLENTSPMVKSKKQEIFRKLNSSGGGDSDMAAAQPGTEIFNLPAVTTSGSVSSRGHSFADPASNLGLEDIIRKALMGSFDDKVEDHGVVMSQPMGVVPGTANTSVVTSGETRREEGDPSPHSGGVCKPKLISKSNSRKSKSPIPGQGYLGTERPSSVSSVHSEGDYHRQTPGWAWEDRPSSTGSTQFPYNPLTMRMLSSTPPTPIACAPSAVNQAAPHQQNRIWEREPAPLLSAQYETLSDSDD
Sequence of Histone deacetylase 2 (Q92769 whole entry): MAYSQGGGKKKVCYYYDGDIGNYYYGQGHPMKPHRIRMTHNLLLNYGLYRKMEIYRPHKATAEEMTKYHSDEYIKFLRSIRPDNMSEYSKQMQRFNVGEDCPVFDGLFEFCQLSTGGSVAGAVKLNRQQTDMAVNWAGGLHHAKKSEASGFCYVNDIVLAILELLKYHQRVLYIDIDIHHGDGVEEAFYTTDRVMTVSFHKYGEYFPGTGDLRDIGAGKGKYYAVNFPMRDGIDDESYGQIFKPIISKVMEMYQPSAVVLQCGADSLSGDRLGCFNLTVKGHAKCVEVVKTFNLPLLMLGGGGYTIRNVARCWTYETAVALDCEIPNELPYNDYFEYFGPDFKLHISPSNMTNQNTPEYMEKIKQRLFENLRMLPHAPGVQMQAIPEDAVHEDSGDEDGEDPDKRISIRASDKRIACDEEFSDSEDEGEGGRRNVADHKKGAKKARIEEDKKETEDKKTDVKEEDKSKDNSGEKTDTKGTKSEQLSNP
Sequence of Histone deacetylase 1 (Q13547 whole entry): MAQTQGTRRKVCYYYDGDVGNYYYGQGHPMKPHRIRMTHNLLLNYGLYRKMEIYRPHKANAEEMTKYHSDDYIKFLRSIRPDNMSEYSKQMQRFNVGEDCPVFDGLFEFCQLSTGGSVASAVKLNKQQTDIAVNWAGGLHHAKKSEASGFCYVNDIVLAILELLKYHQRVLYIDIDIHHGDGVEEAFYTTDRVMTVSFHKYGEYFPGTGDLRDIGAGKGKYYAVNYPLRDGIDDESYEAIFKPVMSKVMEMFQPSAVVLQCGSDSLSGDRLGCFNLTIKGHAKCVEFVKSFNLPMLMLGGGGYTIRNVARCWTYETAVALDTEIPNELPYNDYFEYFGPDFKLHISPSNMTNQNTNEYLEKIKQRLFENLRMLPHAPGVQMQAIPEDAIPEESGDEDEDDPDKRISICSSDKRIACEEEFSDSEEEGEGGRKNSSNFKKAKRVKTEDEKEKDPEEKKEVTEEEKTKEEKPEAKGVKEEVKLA

For the compound `O=C(NO)c1ccc(CNc2nccc(-c3cccnc3)n2)cc1`, the IC50 in [1] was 31 nM; at Histone deacetylase 2, 219 nM; in [3] it was 42 nM; at Histone deacetylase 8, 410 nM. Further, in [2], the inhibition entry is “Active”.
For the compound `Nc1ccccc1NC(=O)c1ccc(CNC2=NC(=O)C(c3ccccc3)N2)cc1` (racemic), in the experiment with HeLa [4], the result was inactive. The half-inhibitory concentration (IC50) was 14 nM in [1]; 56 nM at Histone deacetylase 2; 18200 nM with HCT-116; above 20000 nM in experiment [3]; 30100 nM in the experiment with MCF7; above 50000 nM with A549. In addition, the values for the half-maximal inhibitory concentration (IC50) at Histone deacetylase 1, on Histone deacetylase 8 and in the experiment on DU-145 were 350 nM, 8000 nM and above 50000 nM, respectively. Besides, the Activity in the experiment on Jurkat [5] amounted to 3.1%; in the experiment with Jurkat [6], 10.7%; in the experiment on Jurkat [7], 55.2%; in the experiment with Jurkat [8] it was 22.3%; with Jurkat [10], 7.4%; in the experiment with Jurkat [12], 15.1%. In addition, the results for the Activity in the experiment on Jurkat [13] and with Jurkat [14] were 65.5% and 20.7%, respectively. Besides, the result in the experiment with Jurkat [9] and in the experiment on HeLa [11] was Active.
